Reference: ChEMBL document CHEMBL1149410, “Discovery of a potent phenolic N1-benzylidene-pyridinecarboxamidrazone selective against Gram-positive bacteria” (Bioorg Med Chem Lett, 2006)
Converted amounts (≈) assume the structure as drawn. The source made the active and inactive calls. The rule behind the calls is not given here.

Experiments:
PBMC [1] = experiment: Toxicity towards human mononuclear leucocytes at 1 mM; format: cell-based; conditions: 1000 µM
Method in brief: (§1)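 Human mononuclear leucocytes were exposed to compound for 1 h, then held in compound-free medium for 18 h. Cell death was scored by trypan blue exclusion and reported as % leucocyte death. The test concentration was 1 mM, or 0.5 mM where solubility limited it.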

Staphylococcus aureus [2] = experiment: Antibacterial activity against 10 clinical isolate methicillin-resistant strains of Staphylococcus aureus; format: functional
Method in brief: (§2)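 Agar dilution MIC on Mueller–Hinton agar. Bacteria were spotted with a multipoint inoculator and plates incubated at 37 °C for 18 h. MIC was taken as the lowest concentration inhibiting growth. The panels covered clinical MRSA isolates, methicillin-sensitive S. aureus, enterococci, Gram-negative bacteria and vancomycin-resistant enterococci.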

[3] = system: Mycolicibacterium fortuitum; experiment: Antibacterial activity against Mycobacterium fortuitum; format: functional, organism-based
Method in brief: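 The Mycobacterium fortuitum reference strain NCTC 10394 was screened for a zone of inhibition on Columbia agar supplemented with horse blood. Compounds were also screened at a single concentration in Middlebrook 7H9 broth with glycerol and ADC enrichment. The MIC was determined in broth when a zone or single-concentration activity was seen.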

Pseudomonas aeruginosa = experiment: Antibacterial activity against Pseudomonas aeruginosa NCTC 6749; format: functional; method in brief: as §2
Enterococcus [4] = experiment: Antibacterial activity against vancomycin-resistant Enterococcus 3102095; format: functional; method in brief: as §2
Serratia marcescens = experiment: Antibacterial activity against Serratia marcescens 4444; format: functional; method in brief: as §2
Enterococcus [5] = experiment: Antibacterial activity against vancomycin-resistant Enterococcus 3005353; format: functional; method in brief: as §2
Enterococcus [6] = experiment: Antibacterial activity against vancomycin-resistant Enterococcus 3002043; format: functional; method in brief: as §2
[7] = system: Bordetella bronchiseptica; experiment: Antibacterial activity against Bordetella bronchiseptica NCTC 8344; format: functional; method in brief: as §2
Escherichia coli [8] = experiment: Antibacterial activity against Escherichia coli W3110 R-; format: functional; method in brief: as §2
Enterococcus [9] = experiment: Antibacterial activity against vancomycin-resistant Enterococcus 3005426; format: functional; method in brief: as §2
Enterococcus [10] = experiment: Antibacterial activity against vancomycin-resistant Enterococcus 3001562; format: functional; method in brief: as §2
[11] = system: Stenotrophomonas maltophilia; experiment: Antibacterial activity against Stenotrophomonas maltophilia NCTC 10257; format: functional; method in brief: as §2
Enterococcus faecalis [12] = experiment: Antibacterial activity against Enterococcus faecalis isolate 2; format: functional; method in brief: as §2
Enterococcus faecium [13] = experiment: Antibacterial activity against Enterococcus faecium ACTCC 10541; format: functional
Method in brief: (§3)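 Agar dilution MIC on Mueller–Hinton agar, with a multipoint inoculator spotting the organisms. The MIC was the lowest concentration that inhibited growth after 18 h at 37 °C.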

Enterococcus faecalis [14] = experiment: Antibacterial activity against Enterococcus faecalis isolate 1; format: functional; method in brief: as §3
Enterococcus faecalis [15] = experiment: Antibacterial activity against Enterococcus faecalis isolate 5; format: functional; method in brief: as §3
Klebsiella pneumoniae = experiment: Antibacterial activity against Klebsiella pneumoniae 327; format: functional; method in brief: as §2
Enterobacter cloacae = experiment: Antibacterial activity against Enterobacter cloacae NCTC 11582; format: functional; method in brief: as §2
Enterococcus faecium [16] = experiment: Antibacterial activity against Enterococcus faecium NCTC 7171; format: functional; method in brief: as §3
Enterococcus [17] = experiment: Antibacterial activity against vancomycin-resistant Enterococcus 3002066; format: functional; method in brief: as §2
Enterococcus [18] = experiment: Antibacterial activity against vancomycin-resistant Enterococcus 3005323; format: functional; method in brief: as §2
Enterococcus faecalis [19] = experiment: Antibacterial activity against Enterococcus faecalis NCTC 5957; format: functional; method in brief: as §3
Staphylococcus aureus [20] = experiment: Antibacterial activity against methicillin-sensitive Staphylococcus aureus Cowan 1; format: functional; method in brief: as §2
Staphylococcus aureus [21] = experiment: Antibacterial activity against methicillin-sensitive Staphylococcus aureus NCTC 10788; format: functional; method in brief: as §2
Enterococcus faecalis [22] = experiment: Antibacterial activity against Enterococcus faecalis isolate 3; format: functional; method in brief: as §2
Enterococcus faecalis [23] = experiment: Antibacterial activity against Enterococcus faecalis isolate 4; format: functional; method in brief: as §3
Staphylococcus aureus [24] = experiment: Antibacterial activity against methicillin-sensitive Staphylococcus aureus NCTC 6571; format: functional; method in brief: as §2
[25] = system: Staphylococcus haemolyticus; experiment: Antibacterial activity against clinical isolate of Staphylococcus haemolyticus; format: functional; method in brief: as §3
Escherichia coli [26] = experiment: Antibacterial activity against Escherichia coli W3110 R+; format: functional; method in brief: as §2
PBMC [27] = experiment: Toxicity towards human mononuclear leucocytes at 0.5 mM; format: cell-based; conditions: 500 µM; method in brief: as §1
[28] = system: Mycobacterium tuberculosis; experiment: Antibacterial activity against Mycobacterium tuberculosis H37Rv; format: functional
Method in brief: (§4)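 Inhibition of M. tuberculosis H37Rv (ATCC 27294) growth was tested in BACTEC 12B medium. Percent inhibition was recorded at a fixed concentration, and MIC was also determined.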

[29] = system: Mycobacterium tuberculosis; experiment: Antibacterial activity against Mycobacterium tuberculosis H37Rv at 6.25 ug/ml; format: functional; method in brief: as §4

CC(C)(C)c1cc(C=O)c(O)c(C(C)(C)C)c1
Activity (PBMC [1]): 32.7%

COc1c(/C=N/N=C(\N)c2ccncc2)cc(C(C)(C)C)cc1C(C)(C)C
MIC (Staphylococcus aureus [2]): inactive

Cc1cc(C)c(O)c(/C=N/N=C(\N)c2ccncc2)c1
MIC (Staphylococcus aureus [2]): inactive

CC(C)(C)c1cc(/C=N/N=C(\N)c2ccccn2)c(O)c(C(C)(C)C)c1
Activity [3]: inactive
MIC (Staphylococcus aureus [2]): inactive

CC(C)(C)c1cc(/C=N/N=C(\N)c2cnccn2)c(O)c(C(C)(C)C)c1
Activity [3]: inactive
MIC (Staphylococcus aureus [2]): inactive

CN[C@H](CC(C)C)C(=O)N[C@H]1C(=O)N[C@@H](CC(N)=O)C(=O)N[C@H]2C(=O)N[C@H]3C(=O)N[C@H](C(=O)N[C@H](C(=O)O)c4cc(O)cc(O)c4-c4cc3ccc4O)[C@H](O)c3ccc(c(Cl)c3)Oc3cc2cc(c3O[C@@H]2O[C@H](CO)[C@@H](O)[C@H](O)[C@H]2O[C@H]2C[C@](C)(N)[C@H](O)[C@H](C)O2)Oc2ccc(cc2Cl)[C@H]1O [VANCOMYCIN]
MIC (Pseudomonas aeruginosa): > 16 µg/mL
MIC (Enterococcus [4]): > 16 µg/mL
MIC (Serratia marcescens): > 16 µg/mL
MIC (Enterococcus [5]): > 16 µg/mL
MIC (Enterococcus [6]): 4 µg/mL (≈ 2.76 µM)
MIC [7]: > 16 µg/mL
MIC (Staphylococcus aureus [2]): 0.05 µg/mL (≈ 0.0345 µM)
MIC (Escherichia coli [8]): > 16 µg/mL
MIC (Enterococcus [9]): 4 µg/mL (≈ 2.76 µM)
MIC (Enterococcus [10]): 4 µg/mL (≈ 2.76 µM)
MIC [11]: > 16 µg/mL
MIC (Enterococcus faecalis [12]): 0.25 µg/mL (≈ 0.173 µM)
MIC (Enterococcus faecium [13]): 0.12 µg/mL (≈ 0.0828 µM)
MIC (Enterococcus faecalis [14]): 0.12 µg/mL (≈ 0.0828 µM)
MIC (Enterococcus faecalis [15]): 2 µg/mL (≈ 1.38 µM)
MIC (Klebsiella pneumoniae): > 16 µg/mL
MIC (Enterobacter cloacae): > 16 µg/mL
MIC (Enterococcus faecium [16]): 0.12 µg/mL (≈ 0.0828 µM)
MIC (Enterococcus [17]): 4 µg/mL (≈ 2.76 µM)
MIC (Enterococcus [18]): > 16 µg/mL
MIC (Enterococcus faecalis [19]): 0.25 µg/mL (≈ 0.173 µM)
MIC (Staphylococcus aureus [20]): 0.12 µg/mL (≈ 0.0828 µM)
MIC (Staphylococcus aureus [21]): 0.25 µg/mL (≈ 0.173 µM)
MIC (Enterococcus faecalis [22]): 0.25 µg/mL (≈ 0.173 µM)
MIC (Enterococcus faecalis [23]): 16 µg/mL (≈ 11 µM)
MIC (Staphylococcus aureus [24]): 0.12 µg/mL (≈ 0.0828 µM)
MIC [25]: 8 µg/mL (≈ 5.52 µM)
MIC (Escherichia coli [26]): > 16 µg/mL

N/C(=N\N=C\c1cc([N+](=O)[O-])ccc1O)c1ccncc1
Activity [3]: inactive
MIC (Staphylococcus aureus [2]): 20 µg/mL (≈ 70.1 µM)

N/C(=N\N=C\c1cc(O)c(O)cc1O)c1ccncc1
Activity [3]: inactive
MIC (Staphylococcus aureus [2]): 20 µg/mL (≈ 73.5 µM)

N/C(=N\N=C\c1cc(Br)cc([N+](=O)[O-])c1O)c1ccncc1
Activity [3]: inactive
MIC (Staphylococcus aureus [2]): inactive

NNC(=O)c1ccncc1 [ISONIAZID]
Activity (PBMC [1]): 12.4%

N/C(=N\N=C\c1cc(I)cc(I)c1O)c1ccncc1
MIC (Staphylococcus aureus [2]): 10 µg/mL (≈ 20.3 µM)

COc1cc([N+](=O)[O-])cc(/C=N/N=C(\N)c2ccncc2)c1O
Activity [3]: inactive
MIC (Staphylococcus aureus [2]): inactive

COc1ccc(/C=N/N=C(\N)c2ccncc2)c(O)c1
Activity [3]: inactive
MIC (Staphylococcus aureus [2]): inactive

CC(C)(C)c1cc(/C=N/N=C(\N)c2ccc3ccccc3n2)c(O)c(C(C)(C)C)c1
Activity [3]: inactive
MIC (Staphylococcus aureus [2]): inactive

N/C(=N\N=C\c1cccc(O)c1O)c1ccncc1
Activity [3]: inactive
MIC (Staphylococcus aureus [2]): inactive

CC(=O)Oc1c(/C=N/N=C(\N)c2ccncc2)cc(C(C)(C)C)cc1C(C)(C)C
Activity [3]: inactive
MIC (Staphylococcus aureus [2]): 4 µg/mL (≈ 10.1 µM)

N/C(=N\N=C\c1ccc(O)c(O)c1O)c1ccncc1
Activity [3]: inactive
MIC (Staphylococcus aureus [2]): 30 µg/mL (≈ 110 µM)

N/C(=N\N=C\c1ccccc1O)c1ccncc1
MIC (Staphylococcus aureus [2]): inactive
Activity (PBMC [1]): 11.7%

N/C(=N\N=C\c1cc([N+](=O)[O-])cc(Br)c1O)c1ccncc1
MIC (Staphylococcus aureus [2]): inactive

COc1cccc(/C=N/N=C(\N)c2ccncc2)c1O
Activity [3]: inactive
MIC (Staphylococcus aureus [2]): inactive

CC(C)(C)c1cc(/C=N/N=C(\N)c2ccncc2)c(O)c(C(C)(C)C)c1
MIC (Pseudomonas aeruginosa): inactive
MIC (Enterococcus [4]): 2 µg/mL (≈ 5.67 µM)
MIC (Serratia marcescens): inactive
Activity [3]: inactive
MIC (Enterococcus [5]): 2 µg/mL (≈ 5.67 µM)
MIC (Enterococcus [6]): 2 µg/mL (≈ 5.67 µM)
MIC [7]: inactive
MIC (Staphylococcus aureus [2]): 2 µg/mL (≈ 5.67 µM)
MIC (Escherichia coli [8]): inactive
MIC (Enterococcus [9]): 2 µg/mL (≈ 5.67 µM)
Activity (PBMC [27]): 100%
MIC [28]: 6.25 µg/mL (≈ 17.7 µM)
MIC (Enterococcus [10]): 2 µg/mL (≈ 5.67 µM)
MIC [11]: inactive
MIC (Enterococcus faecalis [12]): 2 µg/mL (≈ 5.67 µM)
MIC (Enterococcus faecium [13]): 2 µg/mL (≈ 5.67 µM)
inhibition at 6.25 µg/mL [29]: 100%
MIC (Enterococcus faecalis [14]): 2 µg/mL (≈ 5.67 µM)
MIC (Enterococcus faecalis [15]): 2 µg/mL (≈ 5.67 µM)
MIC (Klebsiella pneumoniae): inactive
MIC (Enterobacter cloacae): inactive
MIC (Enterococcus faecium [16]): 2 µg/mL (≈ 5.67 µM)
MIC (Enterococcus [17]): 2 µg/mL (≈ 5.67 µM)
MIC (Enterococcus [18]): 2 µg/mL (≈ 5.67 µM)
MIC (Enterococcus faecalis [19]): 2 µg/mL (≈ 5.67 µM)
MIC (Staphylococcus aureus [20]): 2 µg/mL (≈ 5.67 µM)
MIC (Staphylococcus aureus [21]): 2 µg/mL (≈ 5.67 µM)
MIC (Enterococcus faecalis [22]): 4 µg/mL (≈ 11.3 µM)
MIC (Enterococcus faecalis [23]): 2 µg/mL (≈ 5.67 µM)
MIC (Staphylococcus aureus [24]): 2 µg/mL (≈ 5.67 µM)
MIC [25]: 2 µg/mL (≈ 5.67 µM)
MIC (Escherichia coli [26]): inactive

N/C(=N\N=C\c1ccc(O)c(O)c1)c1ccncc1
Activity [3]: inactive
MIC (Staphylococcus aureus [2]): inactive

N/C(=N\N=C\c1c(O)cc(O)cc1O)c1ccncc1
Activity [3]: inactive
MIC (Staphylococcus aureus [2]): inactive

CC(C)(C)c1cc(/C=N/N=C(\N)c2cccnc2)c(O)c(C(C)(C)C)c1
Activity [3]: inactive
MIC (Staphylococcus aureus [2]): inactive

N/N=C(/N)c1ccncc1
Activity (PBMC [1]): 13.8%

CC(C)(C)c1cc(/C=N/N=C(\N)c2ccncc2)cc(C(C)(C)C)c1O
MIC (Pseudomonas aeruginosa): inactive
MIC (Serratia marcescens): inactive
Activity [3]: inactive
MIC [7]: inactive
MIC (Staphylococcus aureus [2]): > 256 µg/mL
MIC (Escherichia coli [8]): inactive
MIC [11]: inactive
MIC (Enterococcus faecium [13]): inactive
inhibition at 6.25 µg/mL [29]: 75%
MIC (Enterococcus faecalis [14]): inactive
MIC (Klebsiella pneumoniae): inactive
MIC (Enterobacter cloacae): inactive
MIC (Enterococcus faecium [16]): inactive
MIC (Enterococcus faecalis [19]): inactive
MIC (Staphylococcus aureus [20]): inactive
MIC (Staphylococcus aureus [21]): inactive
MIC (Staphylococcus aureus [24]): > 256 µg/mL
MIC [25]: inactive
MIC (Escherichia coli [26]): inactive
